Sampled rows, rich in hits. Any-hit rate of the full collection: about 3.2%.
MLL AF4-AF9 inh = inhibitors of AF4 peptide binding to AF9, primary screen, biochemical, AlphaScreen, biotin-AF4 peptide, FLAG-AF9, single point. inhibition, % at 10 µM. actives 0.47% (n = 350,000). AID 651704, 2012;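 active means every replicate reaching a set inhibition limit, whatever the replicate mean, cut at about 25% in these data; inconclusive means mean inhibition reaches that limit but some replicates miss it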
Target sequence (P42568 whole entry, looked up): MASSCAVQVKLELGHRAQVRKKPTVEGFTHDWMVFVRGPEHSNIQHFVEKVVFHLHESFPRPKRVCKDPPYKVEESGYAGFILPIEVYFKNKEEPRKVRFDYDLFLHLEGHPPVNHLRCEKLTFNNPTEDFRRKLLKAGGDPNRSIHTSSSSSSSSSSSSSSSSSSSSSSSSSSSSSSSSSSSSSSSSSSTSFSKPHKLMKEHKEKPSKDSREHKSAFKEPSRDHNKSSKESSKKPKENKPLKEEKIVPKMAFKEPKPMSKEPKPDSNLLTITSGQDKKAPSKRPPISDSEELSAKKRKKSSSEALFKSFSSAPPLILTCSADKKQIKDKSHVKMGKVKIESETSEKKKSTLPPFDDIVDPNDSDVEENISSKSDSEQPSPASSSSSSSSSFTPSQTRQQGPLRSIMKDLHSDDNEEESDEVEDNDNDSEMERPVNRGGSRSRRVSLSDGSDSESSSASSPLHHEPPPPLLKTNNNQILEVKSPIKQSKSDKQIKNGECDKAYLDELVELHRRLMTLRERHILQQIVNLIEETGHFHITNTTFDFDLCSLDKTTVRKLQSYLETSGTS
S100A4 MyoIIA = inhibitors of S100A4-myosin IIA peptide binding, primary screen, biochemical, fluorescence polarization, TAMRA-MyoIIA peptide; Protein S100-A4 (Homo sapiens), P26447; actives 0.14% (n = 360,000); AID 652163, 2013; inhibition, % at 10.7 µM;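 active means mean inhibition of at least 70% across replicates, with every replicate also reaching that level; inconclusive means mean inhibition reaches 70% but some replicates fall short; inactive means mean inhibition below 70%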
Target sequence (P26447 whole entry, looked up): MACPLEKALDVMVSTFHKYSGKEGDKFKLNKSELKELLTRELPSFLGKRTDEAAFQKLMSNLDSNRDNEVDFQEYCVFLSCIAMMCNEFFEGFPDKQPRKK
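Assay system: human S100A4 monomer with TAMRA-labelled myosin IIA peptide / Buffer or medium: Calcium-containing HEPES buffer, pH 7.2 / Reagent: TAMRA-labelled myosin IIA heavy-chain peptide probe, 5 nM / Compound: one dose per compound / Timing: polarization read 5 min after assay mix addition, stable 5–60 min / Benchmarks: neutral control DMSO, positive control TFP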
PfHsp90 yeast 2 = growth inhibition of PfHsp90-expressing yeast, primary screen, antimalarial PfHsp90 inhibitor project, S. cerevisiae, BacTiter-Glo luminescence, single point, set 2; BacTiter-Glo ATP, 48 h; yeast lacking PDR1 and PDR3 efflux regulators; inhibition, % at 9.4 µM; actives 0.32% (n = 310,000);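 active means every replicate shows inhibition above about 80%, whatever the replicate mean, limit read from the data; inconclusive means mean inhibition reaches the set limit but some replicate falls short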
DENV2 CPE = inhibitors of DENV2 cytopathic effect, primary screen, cell-based, plate reader, single concentration; DENV2-infected cells, cytopathic effect rescue; CPE inhibition, % at 9.99 µM; actives 1.7% (n = 350,000); in the data active means CPE inhibition above about 20%, passing the limit was not always enough; inconclusive means no clear call, values can overlap the other calls; tested in BHK-21 cells
Cneo AK release = Cryptococcus neoformans cell lysis inducers, primary screen, AK release luminescence, single concentration | actives 0.2% (n = 360,000) | lysis activity, % at 15 µM | C. neoformans lysis, adenylate kinase release luminescence, 4 h; normalised: neutral wells 0, clomiphene wells 100 | AID 651654, 2012;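 active means mean lysis activity across replicates of at least 80%, whatever share of replicates individually reach that level; inactive means mean lysis activity below 80%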
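Material – Cryptococcus neoformans yeast cells · Quantity – 5 × 10^6 yeast cells/mL · Buffer or medium – YPD medium · Compound – single dose · Timing – 4 h static compound exposure, 37 °C, read 1 h post-reagent · Signal – adenylate kinase release luminescence · Read-out basis – lysis from increased AK signal · Benchmarks – Clomiphene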
Ecoli rRNA inh = reduced GFP signal of wild-type E. coli, primary screen, bacterial rRNA inhibitor project, GFP/RFP fluorescence, OD600, single point; E. coli WT GFP vs humanized-ribosome RFP mutants, 24 h; active compounds read low; DMSO median 0, no signal -100; GFP signal change (wild-type ribosome), % (test concentration not listed); actives 1.6% (n = 350,000); AID 720706, 2013;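 active means significant combined selectivity score with lowered wild-type GFP, culture density cut under 30%, mutant RFP and density less affected; inactive means any of these conditions unmet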
Each line names hits and unclear results; the compound was inactive in the other large screens.

CC(C)NC(=O)Nc1ccc2c(c1)C(=O)N([C@H](C)CO)C[C@@H](C)[C@@H](CN(C)C(=O)Nc1ccc3c(c1)OCO3)O2	DENV2 CPE 25 (no result: PfHsp90 yeast 2)
Cc1ccc(S(=O)(=O)N[C@H]2CC[C@@H](CCNC(=O)Nc3ccc(Cl)cc3)O[C@@H]2CO)cc1	none (no result: PfHsp90 yeast 2)
CN1CCN(C(=O)C[C@H]2CC[C@@H]3[C@@H](COc4ccc(NC(=O)C5CCCCC5)cc4C(=O)N3C)O2)CC1	none (no result: PfHsp90 yeast 2)
COc1ccc2c(CC(=O)Nc3ccccc3OC)coc2c1	none
CCNC(=O)Nc1ccc2c(c1)C(=O)N(C)[C@@H]1CC[C@H](CC(=O)NCCOC)O[C@@H]1CO2	none (no result: PfHsp90 yeast 2)
CCN(CC)CCCNC(=S)N1CCN(c2nc3ccccc3n2CC)CC1	DENV2 CPE 41.1
CCCC#Cc1ccc([C@H]2[C@@H](CO)N3C(=O)CN(C(=O)NC4CCCC4)C[C@@H]23)cc1	DENV2 CPE 30.6 (no result: PfHsp90 yeast 2, Cneo AK release)
O=C(NNC(=S)NC(=O)c1ccccc1[N+](=O)[O-])c1ccccc1[N+](=O)[O-]	Ecoli rRNA inh -26 (no result: DENV2 CPE)
CC1(C(=O)NCc2ccccc2)Cc2c(-c3ccc(C(N)=O)cc3)ccnc2O1 (configuration not stated)	none (no result: PfHsp90 yeast 2)
Cc1ccc2nc(/C(C#N)=C\c3ccc([N+](=O)[O-])o3)[nH]c2c1	PfHsp90 yeast 2 104.5 (no result: MLL AF4-AF9 inh, S100A4 MyoIIA, DENV2 CPE, Ecoli rRNA inh)
CCCCCCOC(=O)Sc1nc2ccccc2o1	PfHsp90 yeast 2 128.4 (no result: MLL AF4-AF9 inh, S100A4 MyoIIA, DENV2 CPE, Ecoli rRNA inh)
COc1ccc(CC(=O)Nc2nc(-c3cc(OC)ccc3OC)cs2)cc1	Ecoli rRNA inh -22 (no result: Cneo AK release)
CCCN(C)C[C@@H]1OCCCC[C@@H](C)Oc2ccc(N(C)C)cc2C(=O)N([C@@H](C)CO)C[C@@H]1C	none (no result: PfHsp90 yeast 2)
C[C@@H]1CCCCO[C@@H](CN(C)C(=O)Nc2ccc(F)cc2)[C@H](C)CN([C@@H](C)CO)C(=O)c2cc(NC(=O)Nc3ccc4c(c3)OCO4)ccc2O1	DENV2 CPE inconclusive (no result: PfHsp90 yeast 2)
CCC(=O)Nc1ccc2c(c1)C(=O)N(C)[C@@H]1CC[C@@H](CC(=O)N[C@H](C)c3ccccc3)O[C@H]1CO2	none (no result: PfHsp90 yeast 2)
CC(C)CC#Cc1ccc2c(c1)O[C@H](CN(C)C(=O)c1ccncc1)[C@@H](C)CN([C@H](C)CO)S2(=O)=O	none (no result: PfHsp90 yeast 2)
CCC(=O)N(C)C[C@H]1Oc2cc(-c3ccccc3F)ccc2S(=O)(=O)N([C@@H](C)CO)C[C@@H]1C	none (no result: PfHsp90 yeast 2)
COCCNC(=O)/C(C#N)=C/C(C)=C/c1ccccc1	Ecoli rRNA inh -22 (no result: Cneo AK release)
C[C@@H]1CN([C@H](C)CO)C(=O)c2cc(NC(=O)c3ccncc3)ccc2O[C@@H](C)CCCCO[C@H]1CN(C)Cc1ccc(Cl)c(Cl)c1	DENV2 CPE 85 (no result: PfHsp90 yeast 2, Cneo AK release)
COc1ccc(CN(C)C[C@H]2Oc3ccc(NC(=O)Nc4ccc(F)cc4)cc3CC(=O)N([C@H](C)CO)C[C@H]2C)cc1	none (no result: PfHsp90 yeast 2)
O=C(/C=C/c1ccc([N+](=O)[O-])cc1)c1cccs1	none
CC(C)C(=O)Nc1ccc2c(c1)C(=O)N(C)[C@H]1CC[C@H](CC(=O)Nc3ccccc3F)O[C@@H]1CO2	DENV2 CPE 78 (no result: PfHsp90 yeast 2)
O=C(c1ccccc1)N1C[C@H]2[C@@H](c3ccccc31)[C@@H](CO)N2S(=O)(=O)c1ccccc1	none (no result: PfHsp90 yeast 2)
COCCNC(=O)/C(C#N)=C/c1cccc(/C=C(\C#N)C(=O)NCCOC)c1	none (no result: Cneo AK release)
C=CCOC(=O)C(=O)/C=C/c1ccc(F)cc1	none (no result: PfHsp90 yeast 2, Ecoli rRNA inh)
CN(c1ccccc1)S(=O)(=O)c1ccc(-c2ccccc2)cc1	Ecoli rRNA inh -24
CCC(=O)N(C)C[C@@H]1Oc2ncc(-c3ccc(C(=O)N(C)C)cc3)cc2C(=O)N([C@H](C)CO)C[C@H]1C	none (no result: PfHsp90 yeast 2)
CO[C@H]1CN(C)C(=O)c2ccc(NS(=O)(=O)c3ccc(-c4ccccc4)cc3)cc2OC[C@@H](C)NC[C@@H]1C	DENV2 CPE 29 (no result: PfHsp90 yeast 2, Cneo AK release)
O=S(=O)(c1cccc(C(F)(F)F)c1)N1CCN(CC(O)COCc2ccccc2)CC1 (configuration not stated)	DENV2 CPE 62.9
Cc1ccc(S(=O)(=O)N(C)C[C@H]2OCCCC[C@@H](C)Oc3ccc(NC(=O)Nc4ccc(C(F)(F)F)cc4)cc3C(=O)N([C@H](C)CO)C[C@@H]2C)cc1	DENV2 CPE 67 (no result: PfHsp90 yeast 2)
COc1cc(OC)c2ccc(=O)oc2c1C(CCN1CCN(c2ccccc2)CC1)c1ccc(N(C)C)cc1 (configuration not stated)	MLL AF4-AF9 inh 26.1
CCC(=O)Nc1ccc2c(c1)C(=O)N(C)[C@@H]1CC[C@H](CC(=O)N[C@@H](C)c3ccccc3)O[C@H]1CO2	DENV2 CPE 62 (no result: PfHsp90 yeast 2)
CCC(=O)N1[C@H](CO)[C@@H](c2ccc(-c3cccc(F)c3)cc2)[C@@H]1CN(C)C(C)=O	DENV2 CPE 34 (no result: PfHsp90 yeast 2)
COCC(=O)Nc1ccc2c(c1)C(=O)N(C)C[C@H](OC)[C@H](C)CN(Cc1cncnc1)[C@@H](C)CO2	none (no result: PfHsp90 yeast 2)
COCC(=O)Nc1ccc2c(c1)C(=O)N(C)C[C@H](OC)[C@H](C)CN(C(=O)c1ccccn1)[C@H](C)CO2	DENV2 CPE 31.4 (no result: PfHsp90 yeast 2)
C[C@H](CO)N1C[C@H](C)[C@H](CN(C)C(=O)Nc2ccc(F)cc2)Oc2c(NC(=O)C3CC3)cccc2C1=O	DENV2 CPE 35 (no result: PfHsp90 yeast 2)
CCOc1ccccc1NC(=O)c1ccc(OCC)c([N+](=O)[O-])c1	none (no result: Cneo AK release)
COc1cc2c(cc1OC)C(C)N(C(=O)c1sc(-c3cnccn3)nc1C)CC2 (configuration not stated)	Ecoli rRNA inh -33.8 (no result: PfHsp90 yeast 2, Cneo AK release)
CCN1CCN(c2ccc(NC(=O)c3ccc([N+](=O)[O-])o3)cc2Cl)CC1	Ecoli rRNA inh -38 (no result: Cneo AK release)
COc1ccc(CN(C)C[C@H]2Oc3c(NS(=O)(=O)c4cccs4)cccc3C(=O)N([C@H](C)CO)C[C@H]2C)cc1	none (no result: PfHsp90 yeast 2)
Cc1ccc(-c2nnc(SCC(=O)CC(=O)Nc3ccccc3)n2C)cc1	none (no result: MLL AF4-AF9 inh, S100A4 MyoIIA, PfHsp90 yeast 2, DENV2 CPE, Ecoli rRNA inh)
Cc1ccccc1-n1cc(-c2ccc(Br)cc2)nc1SCC(N)=O	Ecoli rRNA inh -41
COC(=O)C[C@H]1CC[C@@H]2[C@H](COC[C@H](O)CN2C(=O)Nc2cccc(F)c2)O1	none (no result: PfHsp90 yeast 2)
C[C@@H]1CCCCO[C@@H](CN(C)C(=O)Nc2ccc(C(F)(F)F)cc2)[C@H](C)CN([C@H](C)CO)C(=O)c2cc(NS(=O)(=O)c3ccc(F)cc3)ccc2O1	DENV2 CPE 69 (no result: PfHsp90 yeast 2)
C/C=C/c1ccc([C@@H]2[C@H](CO)N(C(=O)COC)[C@H]2CNC(=O)CC)cc1	none (no result: PfHsp90 yeast 2)
